Bioassay records (PubChem)
A selection: hits, their analogues and other compounds. The true share with any hit is near 2%.
M1 antag – human CHRM1 antagonism | P11229 | CHO-K1 hM1, Fluo-8 calcium fluorescence, ACh EC80 antagonist | inhibition, % at 3 µM | 360,000 tested, 1.3% active | AID 588852;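 active = percent inhibition above its own plate's cutoff, namely the mean of that plate's compound wells plus 3 SD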;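 also: peak over basal fluorescence ratio during 140 s after agonist addition; 0% = ACh EC80 plus DMSO and 100% = DMSO alone without agonist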
Target sequence (P11229 whole entry, looked up): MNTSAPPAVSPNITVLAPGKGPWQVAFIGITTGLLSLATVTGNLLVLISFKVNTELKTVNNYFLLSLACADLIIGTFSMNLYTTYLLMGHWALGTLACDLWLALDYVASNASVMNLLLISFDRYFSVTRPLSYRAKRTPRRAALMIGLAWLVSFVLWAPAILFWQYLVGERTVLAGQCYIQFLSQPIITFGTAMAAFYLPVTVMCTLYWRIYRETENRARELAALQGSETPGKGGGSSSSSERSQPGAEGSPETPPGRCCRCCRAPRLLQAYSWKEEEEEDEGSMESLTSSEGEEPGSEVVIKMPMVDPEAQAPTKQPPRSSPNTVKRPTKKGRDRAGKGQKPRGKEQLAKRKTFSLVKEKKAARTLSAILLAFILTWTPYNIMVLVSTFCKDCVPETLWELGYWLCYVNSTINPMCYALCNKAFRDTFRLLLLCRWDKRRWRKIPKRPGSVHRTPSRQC
CHRM5 antagonist – CHRM5 antagonism in calcium assay; CHO-hM5 cells, Fluo-8 calcium fluorescence, ACh EC80; 360,000 tested, 0.59% active; inhibition, % at 3 µM;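 active = inhibition above a per-plate cutoff, the mean of that plate's test compounds plus 3 SD, cut at about 27% in these data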;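 also: 0% = acetylcholine EC80 with DMSO and 100% = DMSO without agonist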
CHRM1 PAM – human CHRM1 positive allosteric modulation | activation, % at 3 µM | CHO-K1 hM1, Fluo-8 calcium fluorescence, ACh EC20; 0% = ACh EC20, 100% = maximal ACh | 360,000 tested, 0.088% active | P11229; in the data active = activation above about 19%, passing the limit was not always enough
M5 ag – agonists of human muscarinic M5 receptor (CHRM5); activation, % at 3 µM; AID 624037; 360,000 tested, 0.19% active; P08912; CHO-K1 hM5 cells, Fluo-8 calcium fluorescence; 0% DMSO wells, 100% maximal acetylcholine response;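 active = activation above the run's mean over test compounds plus 3 SD, cut at about 23% in these data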;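 also: signal is peak over basal fluorescence ratio across the kinetic read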
M1 ag – agonists of human M1 muscarinic receptor; CHO-K1 hM1, Fluo-8 calcium fluorescence, agonist mode; 0% DMSO, 100% acetylcholine EC100; 360,000 tested, 0.33% active; P11229; activation, % at 3 µM;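 active = activation above the run's mean compound activation plus 3 SD, cut at about 16% in these data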;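 also: peak over basal fluorescence ratio within a 140 s kinetic read after compound addition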
CHRM5 PAM – CHRM5 positive allosteric modulation; activation, % at 3 µM; CHO-K1 hM5, Fluo-8 calcium, ACh EC20 PAM; 0% = ACh EC20, 100% = ACh EC100; 360,000 tested, 0.3% active;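 active = activation above the run cutoff, the mean activation of all test compounds plus 3 SD, cut at about 18% in these data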
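system = human M5 receptor in CHO-K1 cells | compound = one concentration, 3 µM final (nominal) | schedule = Post-acetylcholine fluorescence recording 140 s | signal = Fluo-8 calcium dye fluorescence, kinetic read | benchmarks = low control EC20 acetylcholine (0%), high control EC100 acetylcholine (100%) | repeats = singlicate, one well per test compound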
* marks the source's active call; other numbers are inactive results; · = no result shown.

SMILES | M1 antag | CHRM5 antagonist | CHRM1 PAM | M5 ag | M1 ag | CHRM5 PAM
CC(C)C[C@H]1CN=C(Nc2ccccc2)N1CCc1cccc(F)c1 | 57.4* | 37.6* | -38.7 | 74.3* | 62.8* | -40.1
O=C1C=C(OCCCl)CC(c2cccc(Cl)c2)O1 (centres undefined) | · | 9.6 | · | -2.5 | · | -4.5
Cc1ccc(S(=O)(=O)/N=C2\C(=O)c3ccccc3C([O-])=C2n2cc[n+](CCC(C)C)c2)cc1 | -6.2 | 3.4 | -0.8 | 1.3 | -5.8 | -5.5
Cc1c(Cl)c([N+](=O)[O-])nn1CC(=O)Nc1c(C)n(C)n(-c2ccccc2)c1=O | 27.7* | 6.4 | -12.2 | -6.6 | -5.6 | -3.9
COc1cccc(CN2CCNC(=O)C2CC(=O)N(C)CC2CCOCC2)c1OC (centres undefined) | -1.9 | -9.8 | 2.7 | -1.1 | -1.2 | 2.2
CN(C)CCCn1c(=O)n(Cc2ccco2)c(=O)c2c3c(sc21)CCCCC3 | 1.6 | -9.5 | 1.8 | -2.8 | -6.7 | 18.3*
COC(C#CCCN(C)C)(c1ccccc1)c1ccccc1 | 98.9* | 93.7* | -26.9 | -7.8 | -11.3 | -18.9
CCCC(=O)N1CCC1(C)C(=O)NS(=O)(=O)c1cccs1 (centres undefined) | -21.1 | -4.9 | 14.1 | -0.9 | -1.0 | 0.3
C=C(CN(C)C)C(=O)c1ccc(OC2OC(COC(C)=O)C(OC(C)=O)C(OC(C)=O)C2OC(C)=O)cc1 (centres undefined) | 18.0 | 19.9 | -9.1 | 3.3 | -0.2 | -29.0
O=C(Nc1cccc(S(=O)(=O)N2CCCCC2)c1)c1ccc2c(=O)n3c(nc2c1)CCCCC3 | 43.4* | 19.2 | -25.1 | -2.0 | 1.4 | -19.6
O=C(O)c1cccc(CN2C(=O)c3ccccc3C2=O)c1 | -0.6 | 13.7 | 10.9 | -0.6 | 1.3 | -1.8
CC(C)N(CC#CC(O)(c1ccccc1)c1ccccc1)CCO | 83.6* | 41.7* | -25.1 | -9.7 | -8.1 | -19.4
CN1CCCN(S(=O)(=O)c2ccccc2)CC1 | 33.1* | 5.4 | -21.8 | -1.2 | -11.5 | -6.3
O=C1c2ccccc2CCc2ccccc21 | -17.2 | 8.3 | 9.0 | -3.0 | -4.6 | 2.1
O=C(CN1c2cccc3cccc(c23)S1(=O)=O)NCCc1ccccc1 | -4.5 | 0.9 | 9.5 | 3.8 | 1.4 | 8.3
Nc1[nH]c(C(=O)c2ccccc2)c(-c2cccnc2)c1C(=O)NCCc1ccc(Cl)cc1Cl | · | 3.8 | · | 3.6 | · | -11.1
O=C(CNC(=S)NC(=O)c1ccc(Cl)cc1)c1ccccc1 | 2.5 | 5.8 | 32.0* | -1.4 | -4.7 | -1.7
CSc1nc2sc3c(c2c(=O)n1C1CCCCC1)CCN(C)C3 | 29.3* | -2.6 | -22.7 | -11.0 | -5.9 | 7.3
Cc1cc(NC(=O)c2cnn3c(C(F)F)cc(-c4ccccc4)nc23)no1 | -9.1 | 8.1 | 5.7 | -0.2 | 1.8 | -1.9
CC(C)N1CCN(c2ccncc2S(=O)(=O)N2CCOCC2)CC1 | 47.6* | 1.4 | -19.5 | -12.6 | -5.6 | -11.9
C#CC(C)OCC1CNC(=S)O1 (centres undefined) | -12.2 | 2.3 | 6.5 | 0.2 | -1.4 | -4.0
O=C(CCl)Nc1ncc(S(=O)(=O)c2ccc([N+](=O)[O-])cc2)s1 | -1.4 | 9.0 | -0.1 | 1.2 | 2.6 | 0.7
CN(CCCN1CCCCC1)C(=O)c1cc(COc2ccc(F)cc2F)on1 | 38.4* | 16.2 | -20.8 | -8.3 | -6.7 | -5.1
OCC1(Cc2ccc(Cl)cc2)CCN(Cc2ccc(Oc3ncccn3)cc2)CC1 | 44.0* | 2.2 | -32.4 | -10.5 | -13.7 | -10.8
C/C(CC(=O)Nc1ccccc1Br)=N\NC(=O)C(=O)N1CCCC1 | -2.1 | 2.1 | 6.6 | -6.0 | -1.4 | 60.7*
SMILES | M1 antag | CHRM5 antagonist | CHRM1 PAM | M5 ag | M1 ag | CHRM5 PAM
COc1cccc(-c2nc(CS(=O)(=O)CC(=O)NCCCc3ccccc3)c(C)o2)c1 | 40.1* | 2.0 | -20.7 | -3.8 | -2.6 | -6.8
O=C(CCN=C1NS(=O)(=O)c2ccccc21)OCC(=O)c1ccc(F)cc1 | -14.8 | 1.7 | 4.0 | 5.6 | 2.8 | 1.0
COc1ccc(NC(=O)Nc2cccc([N+](=O)[O-])c2)cc1Cl | 15.9 | 30.6* | -10.4 | 4.7 | 2.0 | -18.6
Cc1c(C)n(CC(O)CSc2ccccc2)c2ccccc12 (centres undefined) | · | -2.0 | · | 0.7 | · | -4.6
O=C(NCc1cccnc1)c1cccc(S(=O)(=O)N2CCCC2)c1 | -7.5 | 15.2 | 13.6 | -3.3 | -7.7 | -3.1
Cc1cc(C)c2oc(C(=O)N3CCN(C)CC3)cc(=O)c2c1 | -32.5 | -1.0 | 32.2* | -1.0 | -1.6 | 10.3
Cc1cccc(C)c1NC(=O)C1(C)CSCC(=O)N1Cc1cccc(C(F)(F)F)c1 (centres undefined) | · | -7.2 | · | -0.3 | · | 9.7
O=C1NC(C2CC3C=CC2C3)Nc2ccccc21 (centres undefined) | 3.8 | -0.5 | -3.0 | 2.7 | -2.9 | -1.6
Cc1c(CC(=O)N[C@@H](C)C(=O)O)c(=O)oc2c(C)c3occ(-c4ccccc4)c3cc12 | -25.5 | -10.5 | 31.4* | -6.4 | -0.8 | 10.7
C[C@H](CO)N1C[C@H](C)[C@@H](CN(C)S(=O)(=O)c2ccc(C#N)cc2)OCc2cn(nn2)CCCC1=O | -2.7 | -13.5 | 0.0 | 1.0 | -5.0 | 7.7
COc1ccc(Cc2c(N)nc(C)nc2N)cc1 | -8.1 | 5.1 | 14.4 | -2.7 | -12.3 | 3.6
Cc1nc(N)c(Cc2ccc(Cl)cc2Cl)c(N)n1 | 32.3 | 27.7* | -26.7 | 2.4 | 0.6 | -16.7
CC(C)C[C@@H](CN)NC(=O)c1nc[nH]c1C(=O)N[C@@H](C)C(=O)CNC[C@H](C)NC(=O)c1nc[nH]c1C(=O)N[C@@H](CC(C)C)C(=O)O | -8.7 | 8.8 | 5.2 | 1.0 | -1.4 | -1.0
COc1ccc(C2SCC(=O)N2c2ccc(OC)cc2)cc1 (centres undefined) | -3.7 | 9.0 | 7.0 | -5.9 | -3.1 | -5.3
CN(C)Cc1ccccc1CCc1ccccc1 | 59.6* | 29.8* | -24.9 | -17.6 | -8.5 | -28.9
COCCN(CC1CCCN(C2Cc3ccccc3C2)C1)C(=O)CCC(N)=O (centres undefined) | 46.9* | 4.3 | -27.9 | -7.2 | -10.2 | -1.1
